In series [1] the test system is MCF7. The series is described as follows: Cytotoxicity against human MCF7 cells after 72 hrs by XTT colorimetric assay. The format is functional, cell-based. Conditions: MCF7, 72 h. The essentials: (§1)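 Seven-line tumour panel run with an XTT colorimetric cytotoxicity read-out; IC50 values estimated from the XTT data. Tissue origins: A549 lung carcinoma, MCF-7 breast cancer, OVCAR-3 ovarian cancer, PC-3 prostate cancer, WiDr colorectal cancer.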
(In general: Tetrazolium dyes change colour on reduction, which living cells bring about.)

Series [2] relates to A549. The series can be described thus: Cytotoxicity against human A549 cells after 72 hrs by XTT colorimetric assay. It is filed as functional, cell-based. Conditions: A549, 72 h. The essentials:
as §1

For series [3], the system named is MCF7. The series is described as follows: Cytotoxicity against human MCF7 cells at 5 uM after 72 hrs by XTT colorimetric assay. The format is functional. The method in brief: (§2)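 Initial screen on a five-line panel (A549, COS-7, MCF-7, WiDr, NIH3T3). Compounds were tested at concentrations up to 5 µM. Read-out was percent inhibition of cell growth at the highest concentration, 5 µM.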

Series [4] has as its system A549. The series can be described thus: Cytotoxicity against human A549 cells at 5 uM after 72 hrs by XTT colorimetric assay. It is filed as functional. The essentials:
as §2

For a further series, the system named is OVCAR-3. The series can be described thus: Cytotoxicity against human OVCAR-3 cells after 72 hrs by XTT colorimetric assay. It is filed as functional, cell-based. Conditions: OVCAR-3, 72 h. The essentials: as §1
A further series has as its system PC-3. The series can be described thus: Cytotoxicity against human PC3 cells after 72 hrs by XTT colorimetric assay. It is filed as functional, cell-based. The settings on record: PC-3, 72 h. The essentials: as §1
The test system of series [5] is WiDr. The series can be described thus: Cytotoxicity against human WiDr cells after 72 hrs by XTT colorimetric assay.
Series [6] relates to WiDr. The series is described as follows: Cytotoxicity against human WiDr cells upto 5 uM after 72 hrs by XTT colorimetric assay. The format is functional, cell-based. The method in brief: as §2
A further series has as its system NIH3T3. The series can be described thus: Cytotoxicity against mouse NIH3T3 cells upto 5 uM after 72 hrs by XTT colorimetric assay. It is filed as cell-based. The settings on record: nih3t3, 72 h. The essentials: as §2
The subject of series [7] is MCF7. The series is described as follows: Cytotoxicity against human MCF7 cells upto 5 uM after 72 hrs by XTT colorimetric assay. It is filed as functional, cell-based. The essentials:
as §2

Series [8] relates to A549. The series can be described thus: Cytotoxicity against human A549 cells upto 5 uM after 72 hrs by XTT colorimetric assay. It is filed as functional, cell-based. The essentials:
as §2

Series [9] is described as follows: Cytotoxicity against african green monkey COS7 cells upto 5 uM after 72 hrs by XTT colorimetric assay. It is filed as cell-based. The settings on record: chlorocebus aethiops, cos-7, 72 h. The essentials:
as §2

For a further series, the system named is JVM-2. The series is described as follows: Cytotoxicity against human JVM2 cells after 72 hrs by XTT colorimetric assay. It is filed as functional, cell-based. The settings on record: JVM-2, 72 h. The essentials:
(§3)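 Mantle cell lymphoma lines (JeKo-1, JVM-2), screened within a seven-line human tumour panel. Viability read out by XTT colorimetric cytotoxicity assay, with IC50 estimated from the resulting growth inhibition data.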

Series [10] can be described thus: Cytotoxicity against human JeKo1 cells after 72 hrs by XTT colorimetric assay. The settings on record: JeKo-1, 72 h. It is filed as functional, cell-based. The essentials:
as §3

Among the data in ChEMBL document CHEMBL1140114, “Antitumor compounds based on a natural product consensus pharmacophore” (J Med Chem, 2008) are IC50 and Activity values, retold here.

Each structure is given as a SMILES string. The source made the active and inactive calls. No cut-off for these calls is given here.

Consider `CC(=O)O[C@@H](C)/C=C\C(=O)N[C@@H]1C[C@H](C)[C@H](C/C=C(C)/C=C/[C@H]2O[C@](C)(O)C[C@@]3(CO3)[C@@H]2O)O[C@@H]1C`, for which the IC50 (commonly the concentration that inhibits the measured activity by half) is 1.8 nM in the series on MCF7 [1] and 1.3 nM with A549 [2].

Turning to `CC(=O)O[C@@H](C)/C=C\C(=O)N[C@H]1CC[C@@H](COC(=O)OC[C@@H]2C[C@]3(CO3)CC(C)(C)O2)CC1`, the Activity with MCF7 [3] and in the series with A549 [4] was 10% throughout.

Take `CC[C@H](O)[C@@H](C)[C@H]1O[C@@H]1C[C@H](C)/C=C/C=C(\C)[C@H]1OC(=O)C[C@H](O)CC[C@@](C)(O)[C@@H](OC(C)=O)CC[C@@H]1C` [PLADIENOLIDE B]: the IC50 worked out at 0.4 nM in the series on OVCAR-3; 2.3 nM in the series on PC-3; 0.4 nM with MCF7 [1]; 1.4 nM with A549 [2]; 0.86 nM in the series with WiDr [5].

Turning to `CC(=O)O[C@@H](C)/C=C\C(=O)N[C@H]1CC[C@@H](CNC(=O)OC[C@@H]2C[C@]3(CO3)CC(C)(C)O2)CC1`, the outcome with WiDr [6], in the series with MCF7 [7] and in the series on A549 [8] was inactive. Also, the Activity result (with NIH3T3; in [9]) was “Not Active” in each case.

Regarding `CC(=O)O[C@@H](C)/C=C\C(=O)N[C@H]1CC[C@@H](C/C=C(C)/C=C/[C@@H]2C[C@]3(CO3)CC(C)(C)O2)CC1`, the IC50 in the series with OVCAR-3 was found to be 1980 nM; with PC-3 it was 2120 nM; in the series on MCF7 [1] it was 2290 nM; in the series with JVM-2 it was 130 nM; in the series on A549 [2] it was 4650 nM; in series [10] it was 100 nM. In the series on WiDr [5], this compound displayed an IC50 of 2030 nM.
